Experimental data published in ChEMBL document CHEMBL5724801, “EUbOPEN Chemogenomics Library - Multiplex” (2024).
Values joined by “and” are separate entries in the source; they are usually repeats but may differ in a detail not shown here. Equal values may be shown once.

Tested on: U2OS
Assay: Multiplex assay against U2OS
Format: toxicity, cell-based
Details: human
Method in brief: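 Imaging took place on a CQ1 microscope at 37°C and 5% CO2 once compound had been added to live cells stained at seeding with Hoechst33342, BioTracker Green Microtubule Cytoskeleton Dye, MitoTracker Red and Annexin V Alexa Fluor 680. CellPathfinder machine-learning gating classed cells as Hoechst high-intensity objects or normal cells, classed normal cells as having healthy, pyknosed or fragmented nuclei, and classed pyknosed cells as mitotic or apoptotic. Tubulin, mitochondrial-mass and membrane-permeability phenotypes are per cents of the healthy-nucleus cells.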

[1] = 12 h, 1 µM, compound concentration 1 uM
[2] = 12 h, 10 µM, compound concentration 10 uM
[3] = 24 h, 1 µM, compound concentration 1 uM
[4] = 24 h, 10 µM, compound concentration 10 uM
[5] = 48 h, 1 µM, compound concentration 1 uM
[6] = 48 h, 10 µM, compound concentration 10 uM

## CCn1c(-c2ccncc2)cc2c1CCNC2=O
[1]
  Population Apoptotic (%): 53.12% and 58.33%
  Population Fragmented Nuclei (%): 2.21% and 6.71%
  Population Healthy Nuclei (%): 88.95% and 78.66%
  Population Hoechst High Intensity Objects (%): 0%
  Population Membrane Permeable-Phenotype (%): 0.93% and 4.65%
  Population Mitochondria Different-Phenotype (%): 0.31% and 6.98%
  Population Mitotic Cells (%): 46.88% and 41.67%
  Population Normal (%): 100%
  Population Pyknosed Nuclei (%): 8.84% and 14.63%
  Population Tubulin-Different-Phenotype (%): 1.24% and 3.88%
  Total Cell Count: 362 and 164
[2]
  Population Apoptotic (%): 43.94% and 36.59%
  Population Fragmented Nuclei (%): 4.31% and 5.7%
  Population Healthy Nuclei (%): 69.8% and 68.35%
  Population Hoechst High Intensity Objects (%): 0%
  Population Membrane Permeable-Phenotype (%): 3.93% and 8.33%
  Population Mitochondria Different-Phenotype (%): 0% and 6.48%
  Population Mitotic Cells (%): 56.06% and 63.41%
  Population Normal (%): 100%
  Population Pyknosed Nuclei (%): 25.88% and 25.95%
  Population Tubulin-Different-Phenotype (%): 2.25% and 1.85%
  Total Cell Count: 255 and 158
[3]
  Population Apoptotic (%): 59.26% and 60%
  Population Fragmented Nuclei (%): 3.6% and 7.14%
  Population Healthy Nuclei (%): 75.58% and 63.1%
  Population Hoechst High Intensity Objects (%): 0%
  Population Membrane Permeable-Phenotype (%): 1.02% and 6.6%
  Population Mitochondria Different-Phenotype (%): 0% and 13.21%
  Population Mitotic Cells (%): 40.74% and 40%
  Population Normal (%): 100%
  Population Pyknosed Nuclei (%): 20.82% and 29.76%
  Population Tubulin-Different-Phenotype (%): 1.02% and 5.66%
  Total Cell Count: 389 and 168
[4]
  Population Apoptotic (%): 46.96% and 46.84%
  Population Fragmented Nuclei (%): 11.97% and 16.77%
  Population Healthy Nuclei (%): 43.63% and 34.16%
  Population Hoechst High Intensity Objects (%): 0%
  Population Membrane Permeable-Phenotype (%): 1.77% and 9.09%
  Population Mitochondria Different-Phenotype (%): 0% and 9.09%
  Population Mitotic Cells (%): 53.04% and 53.16%
  Population Normal (%): 100%
  Population Pyknosed Nuclei (%): 44.4% and 49.07%
  Population Tubulin-Different-Phenotype (%): 3.54% and 5.45%
  Total Cell Count: 259 and 161
[5]
  Population Apoptotic (%): 67.24% and 64.84%
  Population Fragmented Nuclei (%): 5.9% and 9.91%
  Population Healthy Nuclei (%): 56.11% and 49.1%
  Population Hoechst High Intensity Objects (%): 0%
  Population Membrane Permeable-Phenotype (%): 3.5% and 6.42%
  Population Mitochondria Different-Phenotype (%): 0% and 4.59%
  Population Mitotic Cells (%): 32.76% and 35.16%
  Population Normal (%): 100%
  Population Pyknosed Nuclei (%): 37.99% and 40.99%
  Population Tubulin-Different-Phenotype (%): 7.39% and 6.42%
  Total Cell Count: 458 and 222
[6]
  Population Apoptotic (%): 66.29% and 76.67%
  Population Fragmented Nuclei (%): 10.3% and 11.18%
  Population Healthy Nuclei (%): 14.59% and 9.87%
  Population Hoechst High Intensity Objects (%): 0% and 0.65%
  Population Mitochondria Different-Phenotype (%): 0%
  Population Mitotic Cells (%): 33.71% and 23.33%
  Population Normal (%): 100% and 99.35%
  Population Pyknosed Nuclei (%): 75.11% and 78.95%
  Population Tubulin-Different-Phenotype (%): 23.53% and 26.67%
  Total Cell Count: 233 and 153

## O=C(O)C(F)(F)F.O=C1NC(=O)/C(=C/c2c[nH]c(=O)c(-c3ccc(N4CCNCC4)nc3)c2)S1
[1]
  Population Apoptotic (%): 42.86% and 38.46%
  Population Fragmented Nuclei (%): 1.89% and 1.93%
  Population Healthy Nuclei (%): 92.45% and 85.51%
  Population Hoechst High Intensity Objects (%): 0%
  Population Membrane Permeable-Phenotype (%): 0.29% and 4.52%
  Population Mitochondria Different-Phenotype (%): 0.29% and 6.21%
  Population Mitotic Cells (%): 57.14% and 61.54%
  Population Normal (%): 100%
  Population Pyknosed Nuclei (%): 5.66% and 12.56%
  Population Tubulin-Different-Phenotype (%): 0.58% and 2.82%
  Total Cell Count: 371 and 207
[2]
  Population Apoptotic (%): 25% and 60%
  Population Fragmented Nuclei (%): 1.57% and 2.75%
  Population Healthy Nuclei (%): 90.03% and 86.26%
  Population Hoechst High Intensity Objects (%): 0%
  Population Membrane Permeable-Phenotype (%): 2.62% and 4.46%
  Population Mitochondria Different-Phenotype (%): 0.29% and 5.73%
  Population Mitotic Cells (%): 75% and 40%
  Population Normal (%): 100%
  Population Pyknosed Nuclei (%): 8.4% and 10.99%
  Population Tubulin-Different-Phenotype (%): 1.17% and 1.27%
  Total Cell Count: 381 and 182
[3]
  Population Apoptotic (%): 38.46% and 27.27%
  Population Fragmented Nuclei (%): 0.79% and 0.38%
  Population Healthy Nuclei (%): 94.08% and 86.92%
  Population Hoechst High Intensity Objects (%): 0%
  Population Membrane Permeable-Phenotype (%): 0.42% and 3.98%
  Population Mitochondria Different-Phenotype (%): 0.21% and 3.98%
  Population Mitotic Cells (%): 61.54% and 72.73%
  Population Normal (%): 100%
  Population Pyknosed Nuclei (%): 5.13% and 12.69%
  Population Tubulin-Different-Phenotype (%): 0.42% and 1.33%
  Total Cell Count: 507 and 260
[4]
  Population Apoptotic (%): 40.62% and 57.89%
  Population Fragmented Nuclei (%): 2.9% and 4.85%
  Population Healthy Nuclei (%): 90.91% and 86.78%
  Population Hoechst High Intensity Objects (%): 0%
  Population Membrane Permeable-Phenotype (%): 3.19% and 4.06%
  Population Mitochondria Different-Phenotype (%): 0.21% and 4.57%
  Population Mitotic Cells (%): 59.38% and 42.11%
  Population Normal (%): 100%
  Population Pyknosed Nuclei (%): 6.19% and 8.37%
  Population Tubulin-Different-Phenotype (%): 1.49% and 0.51%
  Total Cell Count: 517 and 227
[5]
  Population Apoptotic (%): 51.47% and 41.86%
  Population Fragmented Nuclei (%): 2% and 1.49%
  Population Healthy Nuclei (%): 90.84% and 89.38%
  Population Hoechst High Intensity Objects (%): 0%
  Population Membrane Permeable-Phenotype (%): 0.93% and 3.09%
  Population Mitochondria Different-Phenotype (%): 0.12% and 2.14%
  Population Mitotic Cells (%): 48.53% and 58.14%
  Population Normal (%): 100%
  Population Pyknosed Nuclei (%): 7.16% and 9.13%
  Population Tubulin-Different-Phenotype (%): 1.04% and 1.66%
  Total Cell Count: 950 and 471
[6]
  Population Apoptotic (%): 38.82% and 45.95%
  Population Fragmented Nuclei (%): 2.93% and 2.98%
  Population Healthy Nuclei (%): 88.48% and 87.84%
  Population Hoechst High Intensity Objects (%): 0.1% and 0%
  Population Membrane Permeable-Phenotype (%): 1.48% and 3.39%
  Population Mitochondria Different-Phenotype (%): 0% and 1.98%
  Population Mitotic Cells (%): 61.18% and 54.05%
  Population Normal (%): 99.9% and 100%
  Population Pyknosed Nuclei (%): 8.59% and 9.18%
  Population Tubulin-Different-Phenotype (%): 0.68% and 1.69%
  Total Cell Count: 991 and 403

## O=C1NC(NC23CC4CC(CC(C4)C2)C3)=N/C1=C\c1ccc2ncsc2c1
[1]
  Population Apoptotic (%): 51.02% and 44.83%
  Population Fragmented Nuclei (%): 17.88% and 22.19%
  Population Healthy Nuclei (%): 75% and 69.66%
  Population Hoechst High Intensity Objects (%): 0.86% and 0%
  Population Membrane Permeable-Phenotype (%): 0.97% and 3.63%
  Population Mitochondria Different-Phenotype (%): 0% and 3.23%
  Population Mitotic Cells (%): 48.98% and 55.17%
  Population Normal (%): 99.14% and 100%
  Population Pyknosed Nuclei (%): 7.12% and 8.15%
  Population Tubulin-Different-Phenotype (%): 0.58% and 2.82%
  Total Cell Count: 694 and 356
[2]
  Population Apoptotic (%): 44.44% and 38.46%
  Population Fragmented Nuclei (%): 64.07% and 81%
  Population Healthy Nuclei (%): 21.59% and 11.58%
  Population Membrane Permeable-Phenotype (%): 0.82% and 0%
  Population Mitochondria Different-Phenotype (%): 0% and 1.41%
  Population Mitotic Cells (%): 55.56% and 61.54%
  Population Normal (%): 52.03% and 84.32%
  Population Pyknosed Nuclei (%): 14.34% and 7.42%
  Population Tubulin-Different-Phenotype (%): 0% and 1.41%
  Total Cell Count: 1086 and 1454
[3]
  Population Apoptotic (%): 50% and 44.68%
  Population Fragmented Nuclei (%): 19.28% and 20.63%
  Population Healthy Nuclei (%): 75.17% and 67.96%
  Population Hoechst High Intensity Objects (%): 0.69% and 0%
  Population Membrane Permeable-Phenotype (%): 1.48% and 2.86%
  Population Mitochondria Different-Phenotype (%): 0.37% and 5.71%
  Population Mitotic Cells (%): 50% and 55.32%
  Population Normal (%): 99.31% and 100%
  Population Pyknosed Nuclei (%): 5.55% and 11.41%
  Population Tubulin-Different-Phenotype (%): 2.03% and 2.86%
  Total Cell Count: 726 and 412
[4]
  Population Apoptotic (%): 45.1% and 35.71%
  Population Fragmented Nuclei (%): 58.49% and 84.85%
  Population Healthy Nuclei (%): 17.9% and 8.37%
  Population Membrane Permeable-Phenotype (%): 0%
  Population Mitochondria Different-Phenotype (%): 0%
  Population Mitotic Cells (%): 54.9% and 64.29%
  Population Normal (%): 60.11% and 86.9%
  Population Tubulin-Different-Phenotype (%): 0%
  Total Cell Count: 1078 and 1664
[5]
  Population Apoptotic (%): 50% and 51.75%
  Population Fragmented Nuclei (%): 22.08% and 20.53%
  Population Healthy Nuclei (%): 72.6% and 58%
  Population Hoechst High Intensity Objects (%): 3.35% and 1.12%
  Population Membrane Permeable-Phenotype (%): 1.27% and 2.27%
  Population Mitochondria Different-Phenotype (%): 0.32% and 9.42%
  Population Mitotic Cells (%): 50% and 48.25%
  Population Normal (%): 96.65% and 98.88%
  Population Tubulin-Different-Phenotype (%): 2.23% and 2.6%
  Total Cell Count: 895 and 537
[6]
  Population Apoptotic (%): 51.13% and 47.24%
  Population Fragmented Nuclei (%): 58.82% and 85.02%
  Population Healthy Nuclei (%): 12.73% and 6.82%
  Population Hoechst High Intensity Objects (%): 31% and 15.76%
  Population Membrane Permeable-Phenotype (%): 0% and 1.89%
  Population Mitochondria Different-Phenotype (%): 0% and 0.94%
  Population Mitotic Cells (%): 48.87% and 52.76%
  Population Normal (%): 69% and 84.24%
  Population Tubulin-Different-Phenotype (%): 0%
  Total Cell Count: 1355 and 1846
